Laboratory results published in ChEMBL document CHEMBL5724801, “EUbOPEN Chemogenomics Library - Multiplex” (2024).
Several values for one entry are separate records, joined by “and”; a condition that tells them apart may be missing. Equal entries are not always repeated.

System: Fibroblast
Assay: Multiplex assay against human fibroblast
Assay type: toxicity, cell-based
How it was run: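 Live cells were stained at seeding with Hoechst33342, BioTracker Green Microtubule Cytoskeleton Dye, MitoTracker Red and Annexin V Alexa Fluor 680, then imaged on a CQ1 microscope at 37°C and 5% CO2 after compound addition. CellPathfinder machine-learning gating split cells into Hoechst high-intensity objects or normal cells. Normal cells were split into healthy, pyknosed or fragmented nuclei, and pyknosed cells into mitotic or apoptotic. Tubulin, mitochondrial-mass and membrane-permeability phenotypes are per cents of healthy-nucleus cells.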

[1] = 12 h, 1 µM, compound concentration 1 uM
[2] = 12 h, 10 µM, compound concentration 10 uM
[3] = 24 h, 1 µM, compound concentration 1 uM
[4] = 24 h, 10 µM, compound concentration 10 uM
[5] = 48 h, 1 µM, compound concentration 1 uM
[6] = 48 h, 10 µM, compound concentration 10 uM

With `CCOC(=O)c1c(/C(C#N)=C\N)c2ccc(Cl)c(Cl)c2n1C` the “Population Fragmented Nuclei (%)” value [1] was 11.86% and 4.52%, the “Population Healthy Nuclei (%)” value [1] was 64.41% and 76.92% and the “Population Hoechst High Intensity Objects (%)” value [1] was 0%. The “Population Membrane Permeable-Phenotype (%)” value [1] was 0% and 2.94%, the “Population Mitochondria Different-Phenotype (%)” value [1] was 11.84% and 14.71% and the “Population Mitotic Cells (%)” value [1] was 96.43% and 85.37%. For the same molecule, the “Population Normal (%)” value [1] was 100%, the “Population Pyknosed Nuclei (%)” value [1] was 23.73% and 18.55% and the “Population Tubulin-Different-Phenotype (%)” value [1] was 10.53% and 18.82%. The “Total Cell Count” value [1] was 118 and 221, the “Population Apoptotic (%)” value [2] was 24.32% and 12.77% and the “Population Fragmented Nuclei (%)” value [2] was 10.92% and 3.83%. For the same molecule, the “Population Healthy Nuclei (%)” value [2] was 67.82% and 76.17%, the “Population Hoechst High Intensity Objects (%)” value [2] was 0% and the “Population Membrane Permeable-Phenotype (%)” value [2] was 4.24% and 1.12%. For the same molecule, the “Population Mitochondria Different-Phenotype (%)” value [2] was 3.39% and 7.82%, the “Population Mitotic Cells (%)” value [2] was 75.68% and 87.23% and the “Population Normal (%)” value [2] was 100%. For the same molecule, the “Population Pyknosed Nuclei (%)” value [2] was 21.26% and 20%, the “Population Tubulin-Different-Phenotype (%)” value [2] was 15.25% and 16.2% and the “Total Cell Count” value [2] was 174 and 235. The “Population Apoptotic (%)” value [3] was 0% and 20.83%, the “Population Fragmented Nuclei (%)” value [3] was 7.25% and 3.83% and the “Population Healthy Nuclei (%)” value [3] was 72.46% and 85.96%. For the same molecule, the “Population Hoechst High Intensity Objects (%)” value [3] was 0%, the “Population Membrane Permeable-Phenotype (%)” value [3] was 4% and 1.98% and the “Population Mitochondria Different-Phenotype (%)” value [3] was 3% and 6.93%. The “Population Mitotic Cells (%)” value [3] was 100% and 79.17%, the “Population Normal (%)” value [3] was 100% and the “Population Pyknosed Nuclei (%)” value [3] was 20.29% and 10.21%. For the same molecule, the “Population Tubulin-Different-Phenotype (%)” value [3] was 11% and 18.81%, the “Total Cell Count” value [3] was 138 and 235 and the “Population Apoptotic (%)” value [4] was 14.81% and 20.59%. The “Population Fragmented Nuclei (%)” value [4] was 8.02% and 1.27%, the “Population Healthy Nuclei (%)” value [4] was 77.54% and 84.39% and the “Population Hoechst High Intensity Objects (%)” value [4] was 0%. The “Population Membrane Permeable-Phenotype (%)” value [4] was 3.45% and 2.5%, the “Population Mitochondria Different-Phenotype (%)” value [4] was 4.14% and 7% and the “Population Mitotic Cells (%)” value [4] was 85.19% and 79.41%. For the same molecule, the “Population Normal (%)” value [4] was 100%, the “Population Pyknosed Nuclei (%)” value [4] was 14.44% and 14.35% and the “Population Tubulin-Different-Phenotype (%)” value [4] was 11.03% and 18.5%. The “Total Cell Count” value [4] was 187 and 237, the “Population Apoptotic (%)” value [5] was 40% and 25% and the “Population Fragmented Nuclei (%)” value [5] was 12.18% and 3.67%. The “Population Healthy Nuclei (%)” value [5] was 84.62% and 91.43%, the “Population Hoechst High Intensity Objects (%)” value [5] was 0% and the “Population Membrane Permeable-Phenotype (%)” value [5] was 0% and 2.68%. The “Population Mitotic Cells (%)” value [5] was 60% and 75%, the “Population Normal (%)” value [5] was 100% and the “Population Pyknosed Nuclei (%)” value [5] was 3.21% and 4.9%. For the same molecule, the “Population Tubulin-Different-Phenotype (%)” value [5] was 7.58% and 20.98%, the “Total Cell Count” value [5] was 156 and 245 and the “Population Apoptotic (%)” value [6] was 44.44% and 21.05%. The “Population Fragmented Nuclei (%)” value [6] was 8.78% and 2.61%, the “Population Healthy Nuclei (%)” value [6] was 86.83% and 89.13% and the “Population Hoechst High Intensity Objects (%)” value [6] was 0%. For the same molecule, the “Population Membrane Permeable-Phenotype (%)” value [6] was 0.56% and 2.93%, the “Population Mitochondria Different-Phenotype (%)” value [6] was 11.24% and 1.95% and the “Population Mitotic Cells (%)” value [6] was 55.56% and 78.95%. For the same molecule, the “Population Normal (%)” value [6] was 100%, the “Population Pyknosed Nuclei (%)” value [6] was 4.39% and 8.26% and the “Total Cell Count” value [6] was 205 and 230.
